Reference: ChEMBL document CHEMBL1250472, “"Clicked" bivalent ligands containing curcumin and cholesterol as multifunctional abeta oligomerization inhibitors: design, synthesis, and biological characterization” (J Med Chem, 2010)
Calls of active or inactive are those of the source. The rule behind the calls is not given here.

What was measured:
[1] = target: Amyloid-beta precursor protein (Homo sapiens) (UniProt P05067); experiment: Inhibition of APP expressed in human MC65 cells assessed as inhibition of amyloid beta oligomer formation at 10 uM by Western blotting after removal of tetracycline
Amyloid-beta precursor protein (Homo sapiens), sequence (P05067 whole entry): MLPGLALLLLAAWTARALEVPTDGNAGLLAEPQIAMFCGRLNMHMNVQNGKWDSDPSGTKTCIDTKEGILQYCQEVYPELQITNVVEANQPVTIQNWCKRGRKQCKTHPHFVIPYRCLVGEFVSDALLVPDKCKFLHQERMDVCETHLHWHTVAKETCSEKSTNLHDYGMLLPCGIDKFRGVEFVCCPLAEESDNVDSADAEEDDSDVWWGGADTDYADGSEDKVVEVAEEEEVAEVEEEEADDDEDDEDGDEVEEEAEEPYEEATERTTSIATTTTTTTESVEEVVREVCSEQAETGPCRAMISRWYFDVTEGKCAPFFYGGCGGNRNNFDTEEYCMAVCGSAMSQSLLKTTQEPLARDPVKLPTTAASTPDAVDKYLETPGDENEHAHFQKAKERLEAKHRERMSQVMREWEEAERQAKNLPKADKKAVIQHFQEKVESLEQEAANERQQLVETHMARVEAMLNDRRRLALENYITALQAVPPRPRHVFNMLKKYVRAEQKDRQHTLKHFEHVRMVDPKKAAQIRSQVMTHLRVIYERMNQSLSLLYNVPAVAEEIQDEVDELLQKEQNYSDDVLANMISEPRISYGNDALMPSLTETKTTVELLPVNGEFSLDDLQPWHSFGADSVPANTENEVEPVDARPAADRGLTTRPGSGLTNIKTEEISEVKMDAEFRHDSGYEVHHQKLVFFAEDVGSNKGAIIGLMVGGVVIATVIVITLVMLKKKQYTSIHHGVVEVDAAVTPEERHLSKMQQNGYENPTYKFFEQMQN

[2] = test system: Spleen; experiment: Toxicity against mouse spleen after 24 hrs; type: tissue-based; settings: in vitro
[3] = Cytotoxicity against mouse NK cells after 24 hrs
[4] = test system: MC65; experiment: Binding affinity to amyloid beta expressed in human MC65 cells after 24 hrs by immunocytometry; type: cell-based
Summary of the method: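 MC65 cells, 1 × 10^4/well, given compounds (10 μM) right after TC removal, 24 h. Surface stained with Alexa 488-CTX-B on ice, then fixed in 4% paraformaldehyde and permeabilized with Triton X-100. Stained with A11 oligomer antibody plus Alexa 568 secondary, DAPI counterstain. Confocal imaging; red puncta per cell averaged over five areas.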

[5] = Apparent permeability from apical to basolateral side of human Caco-2 cells; type: ADME, cell-based
Summary of the method: (§1)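 Caco-2 cells, passages 30-50, grown 21 days on transwell inserts to confluence; TEER >400 ohm·cm² and lucifer yellow permeability <1 × 10^-6 cm/s. Compound at 10 μM added apical or basolateral in HBSS, 37 °C with shaking. Sampling at 30, 60, 120 min, HPLC with fluorescence detection. Permeability calculated by Fick's law; efflux ratio is B-A/A-B.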

[6] = test system: MC65; experiment: Binding affinity to cell membrane/lipid raft of human MC65 cells after 24 hrs by immunocytometry; type: cell-based
Summary of the method: (§2)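 MC65 cells exposed to compound (10 μM) for 24 h, fixed in 4% paraformaldehyde, permeabilized with 0.1% Triton X-100, DAPI-stained. Compound's own fluorescence located by confocal microscopy (excitation 355 and 494 nm). 1.0 μm optical sections through the cell depth, projected into a composite image.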

[7] = Apparent permeability from basolateral to apical side of human Caco-2 cells; type: ADME, cell-based
Summary of the method: as §1

[8] = test system: MC65; experiment: Antioxidant activity in human MC65 cells assessed as decrease in oxidative stress by DCFH-DA assay; type: functional, cell-based
Summary of the method: (§3)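 MC65 cells, 4 × 10^4/well, grown 24 h, then exposed to compounds in Opti-MEM with or without TC for 24 h (blanks with compound only). DCFH-DA loaded at 25 μM final for 30 min at 37 °C, medium replaced, fluorescence read at 485/530 nm. Expressed as % of parallel -TC cultures, n = 5.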

[9] = target: Amyloid-beta precursor protein (Homo sapiens) (UniProt P05067); experiment: Inhibition of APP expressed in human MC65 cells assessed as inhibition of amyloid beta 42 oligomerization by transmission electron microscopy; type: cell-based
[10] = test system: MC65; experiment: Cytoprotective activity against amyloid-beta oligomer-induced cytotoxicity in human MC65 cells after 72 hrs
[11] = target: Amyloid-beta precursor protein (Homo sapiens) (UniProt P05067); experiment: Inhibition of APP expressed in human MC65 cells assessed as inhibition of amyloid beta oligomer formation at 10 uM by Western blotting; type: cell-based
Summary of the method: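 MC65 cells, 1 × 10^6/well, exposed to compounds (10 μM) in Opti-MEM with or without TC for 24 h. Lysates (10 μg protein) run on 10-20% tris-tricine SDS-PAGE and blotted with 6E10 (1:2000), HRP secondary, chemiluminescence. Three independent experiments.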

[12] = test system: SH-SY5Y; experiment: Cytoprotective activity against amyloid-beta oligomer-induced cytotoxicity in human SH-SY5Y cells after 48 hrs
[13] = test system: SH-SY5Y; experiment: Cytoprotective activity against amyloid-beta oligomer-induced cytotoxicity in human SH-SY5Y cells at 2 to 8 uM after 48 hrs
[14] = Cellular uptake in human MC65 cells after 24 hrs by immunocytometry; type: ADME, cell-based; settings: mc65, 24 h
Summary of the method: as §2

[15] = test system: SH-SY5Y; experiment: Cytoprotective activity against amyloid-beta oligomer-induced cytotoxicity in human SH-SY5Y cells at 16 uM after 48 hrs
[16] = test system: MC65; experiment: Antioxidant activity in human MC65 cells assessed as decrease in lipid peroxidation by DCFH-DA assay; type: functional, cell-based; settings: in the assay text read “intracellular oxidative stress” for “lipid peroxidation”
Summary of the method: as §3

[17] = test system: SH-SY5Y; experiment: Cytotoxicity against human SH-SY5Y cells after 48 hrs
[18] = Cytotoxicity against human MC65 cells after 72 hrs; settings: mc65, 72 h

COc1cc(/C=C/C(=O)/C=C(O)/C=C/c2ccc(OCc3cn(CCCCNC(=O)CCNC(=O)CCNC(=O)CO[C@H]4CC[C@@]5(C)C(=CC[C@H]6[C@@H]7CC[C@H]([C@H](C)CCCC(C)C)[C@@]7(C)CC[C@@H]65)C4)nn3)c(OC)c2)ccc1O
inhibition [1]: Active

CCCCNC(=O)CCC(=O)NCCCCCCn1cc(COc2ccc(/C=C/C(O)=C/C(=O)/C=C/c3ccc(O)c(OC)c3)cc2OC)nn1
inhibition [1]: inactive

COc1cc(/C=C/C(=O)/C(Cc2cn(CCCCNC(=O)CCNC(=O)CO[C@H]3CC[C@@]4(C)C(=CC[C@H]5[C@@H]6CC[C@H]([C@H](C)CCCC(C)C)[C@@]6(C)CC[C@@H]54)C3)nn2)=C(O)/C=C/c2ccc(O)c(OC)c2)ccc1O
inhibition [1]: Active

COc1cc(/C=C/C(=O)/C(Cc2cn(CCCCNC(=O)CO[C@H]3CC[C@@]4(C)C(=CC[C@H]5[C@@H]6CC[C@H]([C@H](C)CCCC(C)C)[C@@]6(C)CC[C@@H]54)C3)nn2)=C(O)/C=C/c2ccc(O)c(OC)c2)ccc1O
inhibition [1]: inactive

COc1cc(/C=C/C(=O)/C(Cc2cn(CCCCCCNC(=O)CCNC(=O)CCNC(=O)CO[C@H]3CC[C@@]4(C)C(=CC[C@H]5[C@@H]6CC[C@H]([C@H](C)CCCC(C)C)[C@@]6(C)CC[C@@H]54)C3)nn2)=C(O)/C=C/c2ccc(O)c(OC)c2)ccc1O
Activity [2]: Toxic
Activity [3]: Non-toxic
inhibition [1]: Active
Activity [4]: inactive
Papp A→B [5]: 7.1 ×10⁻⁶ cm/s
Activity [6]: Active
Papp B→A [7]: 4.7 ×10⁻⁶ cm/s
Activity [8]: Active
inhibition [9]: Active
Activity [10]: Dose-dependent effect
inhibition [11]: Active
Activity [12]: Active

COc1cc(/C=C/C(=O)CC(=O)/C=C/c2ccc(O)c(OC)c2)ccc1O [CURCUMIN]
Activity [13]: Active
Drug uptake [14]: Active
Activity [15]: inactive
inhibition [1]: inactive
Activity [16]: Active
Activity [8]: Active
inhibition [9]: Active
Activity [10]: Active
Activity [17]: Toxic

COc1cc(/C=C/C(=O)/C=C(O)/C=C/c2ccc(OCc3cn(CCCCNC(=O)CO[C@H]4CC[C@@]5(C)C(=CC[C@H]6[C@@H]7CC[C@H]([C@H](C)CCCC(C)C)[C@@]7(C)CC[C@@H]65)C4)nn3)c(OC)c2)ccc1O
inhibition [1]: inactive

COc1cc(/C=C/C(=O)/C=C(O)/C=C/c2ccc(OCc3cn(CCCCCCNC(=O)CCNC(=O)CO[C@H]4CC[C@@]5(C)C(=CC[C@H]6[C@@H]7CC[C@H]([C@H](C)CCCC(C)C)[C@@]7(C)CC[C@@H]65)C4)nn3)c(OC)c2)ccc1O
inhibition [1]: Active

COc1cc(/C=C/C(=O)/C=C(O)/C=C/c2ccc(OCc3cn(CCCCCCNC(=O)CO[C@H]4CC[C@@]5(C)C(=CC[C@H]6[C@@H]7CC[C@H]([C@H](C)CCCC(C)C)[C@@]7(C)CC[C@@H]65)C4)nn3)c(OC)c2)ccc1O
inhibition [1]: inactive

COc1cc(/C=C/C(=O)/C(Cc2cn(CCCCCCNC(=O)CO[C@H]3CC[C@@]4(C)C(=CC[C@H]5[C@@H]6CC[C@H]([C@H](C)CCCC(C)C)[C@@]6(C)CC[C@@H]54)C3)nn2)=C(O)/C=C/c2ccc(O)c(OC)c2)ccc1O
inhibition [1]: inactive

COc1cc(/C=C/C(=O)/C(Cc2cn(CCCCNC(=O)CCNC(=O)CCNC(=O)CO[C@H]3CC[C@@]4(C)C(=CC[C@H]5[C@@H]6CC[C@H]([C@H](C)CCCC(C)C)[C@@]6(C)CC[C@@H]54)C3)nn2)=C(O)/C=C/c2ccc(O)c(OC)c2)ccc1O
inhibition [1]: Active

CCCCNC(=O)CCC(=O)NCCCCCCn1cc(C/C(C(=O)/C=C/c2ccc(O)c(OC)c2)=C(O)\C=C\c2ccc(O)c(OC)c2)nn1
inhibition [1]: inactive

COc1cc(/C=C/C(=O)/C=C(O)/C=C/c2ccc(OCc3cn(CCCCCCNC(=O)CCNC(=O)CCNC(=O)CO[C@H]4CC[C@@]5(C)C(=CC[C@H]6[C@@H]7CC[C@H]([C@H](C)CCCC(C)C)[C@@]7(C)CC[C@@H]65)C4)nn3)c(OC)c2)ccc1O
Activity [18]: Non-toxic

COc1cc(/C=C/C(=O)/C=C(O)/C=C/c2ccc(OCc3cn(CCCCNC(=O)CCNC(=O)CO[C@H]4CC[C@@]5(C)C(=CC[C@H]6[C@@H]7CC[C@H]([C@H](C)CCCC(C)C)[C@@]7(C)CC[C@@H]65)C4)nn3)c(OC)c2)ccc1O
inhibition [1]: Active

COc1cc(/C=C/C(=O)/C(Cc2cn(CCCCCCNC(=O)CCNC(=O)CO[C@H]3CC[C@@]4(C)C(=CC[C@H]5[C@@H]6CC[C@H]([C@H](C)CCCC(C)C)[C@@]6(C)CC[C@@H]54)C3)nn2)=C(O)/C=C/c2ccc(O)c(OC)c2)ccc1O
Activity [18]: Non-toxic
inhibition [1]: Active
